The text below walks through data of ChEMBL document CHEMBL1126117, “Synthesis and chemical characterization of N-substituted phenoxazines directed toward reversing vinca alkaloid resistance in multidrug-resistant cancer cells” (J Med Chem, 1992).

Structures are written as SMILES. pIC50: −log10 of the molar value. A value given as a limit tells only on which side of the number the result lay.

The pIC50 is −log10 of the IC50, conventionally taken in molar units. For orientation: IC10 means the concentration at which the effect reaches the 10% level.

Test [1] has as its system KB. Kind of test: Increase in the accumulation of vinblastine in multi-drug resistant KB8-5 (HeLa variant) cell line in vitro. More on the design: concentration or dose not given beside the values. The test is classed as functional, Homo sapiens. The method in brief: (§1)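 Radiolabel accumulation. Cell monolayers (2×10^6 cells, attached overnight; KBChR-8-5 kept with 10 ng/mL colchicine) were washed and held 10 min in physiologic Tris buffer. They were then given serum-free RPMI-1640 in 25 mM Hepes, pH 7.4, with [3H]VCR (70.4 nM) or [3H]VLB (49.5 nM), ±modulator at 100 μM (<0.1% DMSO), for 2 h at room temperature. Cells were washed in ice-cold PBS, trypsinized and scintillation-counted, with cell number counted per dish. Percent control = uptake with/without modulator ×100. Mean of two experiments, each done in triplicate.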

The subject of test [2] is GC3/Cl. The experiment in a line: Increase in the accumulation of vinblastine in multi-drug resistant GC3/Cl (human adenocarcinoma) cell line in vitro. The test is classed as functional. More on the design: concentration or dose not given beside the values.
Test [3] concerns KB. The experiment in a line: Increase in the accumulation of vincristine in multi-drug resistant KB8-5 (HeLa variant) cell line in vitro. The test is classed as functional, Homo sapiens. Details: concentration or dose not given beside the values. The method in brief: as §1
In test [4] the test system is KB. Kind of test: Percent control was evaluated by measuring the ability to increase the vinca alkaloid, vinblastine(VLB) in KB8-5 cell line. The test is classed as functional, Homo sapiens. In outline: as §1
Test [5] has as its system KB. The experiment in a line: Percent control was evaluated by measuring the ability to increase the vinca alkaloid, vincristine(VCR) in KB8-5 cell line. The test is classed as functional, Homo sapiens. The method in brief:
as §1

The test system of test [6] is GC3/Cl. The experiment in a line: Concentration required to produce 50% reduction in clonogenic survival of GC3/Cl cell line. The test is classed as functional, cell-based. The settings on record: Homo sapiens. The method in brief: (§2)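 Clonogenic survival. KBChR-8-5 cells were plated in triplicate at 1000/well and GC3 cells at 3000/well. After 24 h the medium was replaced with fresh medium holding modulator at 1-100 μM (final 0.1% DMSO). Cells were kept 7 days at 37 °C, then stained with crystal violet and the colonies counted. The 50% and 10% colony-reduction concentrations were read from concentration-survival curves versus controls.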

Test [7] concerns KB. The experiment in a line: Concentration required to produce 50% reduction in clonogenic survival of KB8-5 cell line. The test is classed as functional, cell-based. As to conditions: Homo sapiens. In outline:
as §2

For test [8], the system named is GC3/Cl. Kind of test: Increase in the accumulation of vincristine in multi-drug resistant GC3/Cl (human adenocarcinoma) cell line in vitro. The test is classed as functional.
The test system of test [9] is KB. Kind of test: Concentration required to produce 10% reduction in clonogenic survival of KB8-5 cell line. The test is classed as functional. As to conditions: Homo sapiens. In outline:
as §2

The subject of test [10] is KB. The experiment in a line: Inhibitory concentration was evaluated by measuring the potentiation of VLB cytotoxicity in KB8-5 cell line. As to conditions: Homo sapiens. The test is classed as functional, cell-based. In outline:
(§3)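 Colony-formation assay. Cells were given graded VCR or VLB continuously for 7 days at 37 °C, with or without modulator at the concentration that alone reduced colony formation by 10%. Colonies were then stained with crystal violet and counted. Vinca IC50 values were derived with and without modulator, and the result was expressed as fold potentiation.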

Test [11] relates to GC3/Cl. The experiment in a line: Concentration required to produce 10% reduction in clonogenic survival of GC3/Cl cell line. The test is classed as functional, cell-based. The settings on record: Homo sapiens. The method in brief:
as §2

Test [12] deals with KB. Kind of test: Inhibitory concentration was evaluated by measuring the potentiation of VCR cytotoxicity in KB8-5 cell line. The test is classed as functional, cell-based. The settings on record: Homo sapiens. The method in brief: as §3
The subject of test [13] is GC3/Cl. Kind of test: Inhibitory concentration was evaluated by measuring the potentiation of VCR cytotoxicity in GC3/Cl cell line. The test is classed as functional, cell-based. As to conditions: Homo sapiens. In outline: as §3
Test [14] relates to GC3/Cl. The experiment in a line: Inhibitory concentration was evaluated by measuring the potentiation of VLB cytotoxicity in GC3/Cl cell line. The test is classed as functional, cell-based. As to conditions: Homo sapiens. The method in brief:
as §3

As for `CCN(CC)CCCCN1c2ccccc2Oc2ccccc21`, the Control in the test on KB [1] turned out to be 697%; in the test with GC3/Cl [2], 737%; with KB [3], 211%.
Regarding `O=C(CCl)N1c2ccccc2Oc2ccccc21`, the Control is recorded as 236% in the test with KB [4] and 138% in the test with KB [5].
In the case of `OCCN(CCO)CCCCN1c2ccccc2Oc2ccccc21`, the Control in the test with KB [1] was 403%; in the test with GC3/Cl [2] it was 1165%; in the test on KB [3], 92%. Also, the pIC50 in the test on GC3/Cl [6] is 4.80; in the test on KB [7] it was over 5.00.
In the case of `c1ccc2c(c1)Oc1ccccc1N2CCCN1CCCC1`, the Control in the test with KB [1] was 969%; in the test with GC3/Cl [2] it was 757%; in the test with KB [3], 408%; with GC3/Cl [8] it was 250%.
`c1ccc2c(c1)Oc1ccccc1N2CCCCN1CCCC1`: the values for the Control in the test on KB [1], in the test with GC3/Cl [2] and in the test on KB [3] were 477%, 1315% and 198%, respectively. Also, the negative-log IC50 (pIC50) with GC3/Cl [6] is 5.15; in the test on KB [7] it was over 5.15.
For `O=C(CN1CCOCC1)N1c2ccccc2Oc2ccccc21`, the Control is 674% with KB [1] and 290% in the test with KB [3].
For the compound `OCCN1CCN(CCCCN2c3ccccc3Oc3ccccc32)CC1`, the Control in the test on KB [1] was 188%; with GC3/Cl [2], 1340%; in the test with KB [3] it was 91%. For the same compound, the negative-log IC50 (pIC50) in the test with GC3/Cl [6] was 5.15; in the test on KB [7], over 5.15.
For the compound `O=C(N1c2ccccc2Oc2ccccc21)C(F)(F)F`, the Control in the test on KB [1] is 827%; with KB [3] it was 415%; in the test on GC3/Cl [8], 230%.
As for `c1ccc2c(c1)Oc1ccccc1N2CCCCN1CCCCC1`, the figures for the Control in the test with KB [1], with GC3/Cl [2] and in the test on KB [3] were 1071%, 1121% and 196%, respectively. Also, the pIC50 with GC3/Cl [6] was 5.15; in the test on KB [7], over 5.15.
As to `CCN(CC)CCCN1c2ccccc2Oc2ccccc21`, the Control with KB [1] is listed as 2123%; with GC3/Cl [2] it was 1025%; with KB [3], 546%. Also, the values for the pIC50 with GC3/Cl [6] and in the test with KB [7] were 5.00 and 4.82, respectively.
Take `ClCCCCN1c2ccccc2Oc2ccccc21`: the Control in the test with KB [1] was determined as 792%; in the test on GC3/Cl [2], 361%; with KB [3], 398%.
As for `O=C(CN1CCCCC1)N1c2ccccc2Oc2ccccc21`, the Control came out at 2023% in the test with KB [1] and 326% with KB [3]. Moreover, the IC10 in the test on KB [9] and in the test on GC3/Cl [11] was 40 µM each time. The pIC50 is 4.06 in the test on GC3/Cl [6]; 4.14 with KB [7]; 8.64 in the test on KB [10]; 8.22 in the test on KB [12]; 8.54 in the test on GC3/Cl [13]; 8.66 in the test on GC3/Cl [14].
As for `OCCN1CCN(CCCN2c3ccccc3Oc3ccccc32)CC1`, the Control is recorded as 824% with KB [1], 879% in the test on GC3/Cl [2] and 343% in the test with KB [3].
In the case of `O=C(CN1CCCC1)N1c2ccccc2Oc2ccccc21`, the Control in the test with KB [1] amounted to 776%; in the test with KB [3], 188%.
With `c1ccc2c(c1)Oc1ccccc1N2CCCN1CCCCC1`, the Control worked out at 1227% with KB [1], 633% in the test on GC3/Cl [2] and 435% with KB [3].
As for `COc1ccc(CCN(C)CCCC(C#N)(c2ccc(OC)c(OC)c2)C(C)C)cc1OC` (stereo not given), the Control with KB [1] is 1124%.
On to `OCCN(CCO)CCCN1c2ccccc2Oc2ccccc21`, for which the Control with KB [1] was 1666%; in the test with GC3/Cl [2], 1070%; with KB [3], 473%. Moreover, the IC10 with KB [9] and in the test with GC3/Cl [11] was 25 µM throughout. The pIC50 was 4.43 in the test with GC3/Cl [6]; 4.42 with KB [7]; 8.57 in the test on KB [10]; 8.23 in the test on KB [12]; 8.32 with GC3/Cl [13]; 8.70 with GC3/Cl [14].
As to `ClCCCN1c2ccccc2Oc2ccccc21`, the Control with KB [1] amounted to 342%; in the test with GC3/Cl [2], 570%; in the test with KB [3] it was 454%. For the same compound, the figures for the IC10 with KB [9] and in the test with GC3/Cl [11] were 20 µM and 50 µM, respectively. The negative logarithm of the IC50 (pIC50) in the test with GC3/Cl [6] was 4.08; with KB [7], 4.24; in the test with KB [10], 8.28; with KB [12] it was 7.93; with GC3/Cl [13], 8.70; in the test with GC3/Cl [14], 8.77.
As to `c1ccc2c(c1)Oc1ccccc1N2CCCN1CCOCC1`, the Control with KB [1] worked out at 1717%; in the test with GC3/Cl [2], 960%; in the test with KB [3], 742%. The 10% effect concentration (IC10) in the test with KB [9] and in the test with GC3/Cl [11] was 25 µM throughout. For the same compound, the pIC50 with GC3/Cl [6] is 4.40; with KB [7], 4.14; with KB [10], 8.80; with KB [12], 8.72; with GC3/Cl [13] it was 8.68; in the test with GC3/Cl [14], 8.70.
For the compound `CCN(CC)CC(=O)N1c2ccccc2Oc2ccccc21`, the Control in the test on KB [1] amounted to 953%; in the test with KB [3] it was 184%; with GC3/Cl [8], 160%.
Regarding `O=C(CN1CCN(CCO)CC1)N1c2ccccc2Oc2ccccc21`, the Control was determined as 776% in the test with KB [1] and 280% with KB [3].
With `c1ccc2c(c1)Oc1ccccc1N2CCCCN1CCOCC1`, the Control in the test on KB [1] stood at 2684%; in the test on GC3/Cl [2], 1175%; with KB [3], 702%. The IC10 with KB [9] is 6 µM; in the test on GC3/Cl [11] it was 10 µM. Moreover, the pIC50 with GC3/Cl [6] is 4.77; in the test with KB [7] it was 4.74; in the test on KB [10], 8.70; in the test on KB [12] it was 8.35; in the test on GC3/Cl [13] it was 8.62; with GC3/Cl [14], 8.70.
